The values below come from ChEMBL document CHEMBL1129608, “Phosphodiester amidates of allenic nucleoside analogues: anti-HIV activity and possible mechanism of action” (J Med Chem, 1996).

Data set [1] relates to ATH-8 cell line. The data set can be described thus: Compound was evaluated for the inhibition of replication and cytopathic effect of HIV-1 in ATH8 cells. It counts as functional, cell-based, Homo sapiens. The method in brief: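 ATH8 (CD4+) cells, 2 × 10⁵, were exposed to HIV-1 LAI (500 TCID50) for 45 min and then cultured with compound. Total viable cells were counted on day 7. Percent protection was calculated as viable cells (infected plus drug minus infected alone) divided by (uninfected minus infected alone) × 100. Cytotoxicity was 100 × (1 − viable cells with drug / viable cells alone).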

A short description of data set [2]: Kinetic hydrolysis catalyzed by pig liver esterase at pH 1.2. Type of data set: ADME, Sus scrofa.
Data set [3] in a line: Kinetic hydrolysis catalyzed by pig liver esterase at pH 9.8. It counts as ADME, Sus scrofa.
The next data set concerns L1210 (Mus musculus). The data set can be described thus: Compound was evaluated for the inhibitory activity in a clonogenic assay with murine leukemia L1210 cells.
Data set [4] is described as follows: Kinetic hydrolysis catalyzed by pig liver esterase at pH 7.4 and 37 degree C. Type of data set: ADME, Sus scrofa. The method in brief: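 Substrate at 2.2 × 10⁻³ M in 0.02 M Na₂HPO₄, pH 7.4, with pig liver esterase (200 units per 1 mL), stirred at 37 °C. Aliquots were taken at set times and analysed by reverse-phase C18 HPLC (water–CH₃CN gradient) to follow loss of substrate and give the half-life.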

Another data set has as its system L1210. In words: Compound was evaluated for the clonogenic assay with murine leukemia L1210 cells. Type of data set: functional. The settings on record: Mus musculus, read-out: ID50 (the source's name).
For data set [5], the system named is ATH-8 cell line. The data set can be described thus: Compound was evaluated for the cytotoxicity in ATH8 cells. The settings on record: Homo sapiens.

In the case of `COC(=O)C(C)NP(=O)(OCC=C=Cn1cnc2c(N)ncnc21)Oc1ccccc1` (stereo in doubt; 4a), the EC50 in the data set with ATH-8 cell line [1] (ath-8) came to 210 nM. This lies in the sub-micromolar range.
In the case of `COC(=O)C(C)NP(=O)(OCC=C=Cn1cnc2c(N)ncnc21)Oc1ccccc1` (stereo in doubt; 2a), the EC50 with ATH-8 cell line [1] (ath-8) worked out at 880 nM. Besides, the half-life was 24.4 h in data set [2], 2.52 h in data set [3] and 8.5 h in data set [4]. In the data set on L1210 (Mus musculus), this molecule showed an ID50 of over 300000 nM.
Take `Nc1ncnc2c1ncn2C=C=CCO`: the values for the IC50 with L1210 and with ATH-8 cell line [5] were 150000 nM and 3000 nM, respectively. This molecule gave an EC50 in the data set on ATH-8 cell line [1] (Homo sapiens, ATH-8) of 14000 nM.
